Experimental data of several laboratories.
Each line is one published result; the experiments were not run side by side.
Matrix: plasma

For `Cn1cc(Nc2nc(N)nc(-c3cccc(-n4ccc5cc(C6CC6)cc(F)c5c4=O)c3CO)n2)cn1`, the AUC(0-t) was 11500 ng·h/mL (human; oral; 300 mg; single dose, fasted, healthy volunteers).
For `CN1CC[C@@H](c2c(O)cc(O)c3c(=O)cc(-c4ccc(C(F)(F)F)cc4Cl)oc23)[C@@H]1CO`, the AUC(0-t) was 3760 ng·h/mL (human; oral; 150 mg; patients).
`NC(=S)NN=Cc1ncccc1N` has an AUC(0-inf) of 1030 ng·h/mL (human; oral; 150 mg).
For `COc1ccc([C@@H](O)c2cc(-c3ncnc4cc(N5CCOCC5)ccc34)c(F)cc2Cl)nn1`, the AUC(0-t) was 14100 ng·h/mL (human; oral; 400 mg; single dose, patients).
`CNC(=O)n1ccc2cc(Oc3ccnc(NC(=O)c4ccc(C5CCN(CCO)CC5)cc4)c3)c(OCCOC)cc21` has an AUC(0-inf) of 128 ng·h/mL (human; oral; 35 mg; single dose, fasted, healthy volunteers).
`CC[C@H](C)CCCCC(=O)N[C@@H](CCN)C(=O)N[C@H](C(=O)N[C@@H](CCN)C(=O)N[C@H]1CCNC(=O)[C@H]([C@@H](C)O)NC(=O)[C@H](CCN)NC(=O)[C@H](CCN)NC(=O)[C@H](CC(C)C)NC(=O)[C@@H](Cc2ccccc2)NC(=O)[C@H](CCN)NC1=O)[C@@H](C)O` has an AUC(0-t) of 19600 ng·h/mL (human; intravenous; 0.75 mg/kg; single dose, infusion).
For `Cc1ccc(C(=O)Nc2ccc(CN3CCN(C)CC3)c(C(F)(F)F)c2)cc1C#Cc1cnc2[nH]ncc2c1`, the AUC(0-t) was 246 ng·h/mL (human; oral; 40 mg; single dose, healthy volunteers).
`Cl.[2H]C([2H])([2H])CC(=O)c1cnc(NC(=O)C2CC2)cc1Nc1cccc(-c2ncn(C([2H])([2H])[2H])n2)c1OC` has an AUC of 796 ng·h/mL (human; oral; 10 mg; multiple doses, once daily, steady state).
The AUC(0-inf) of `CC(C)n1c(Nc2cccnc2)nc2cnc(Nc3ccc(N4CCN(C)CC4)cc3)nc21` is reported as 853 ng·h/mL (male human; oral; 100 mg).
